Most compounds without a hit are left out; they make up all but 2% or so of the library.
UHRF1 binding: UHRF1 methylated DNA binding inhibitors, primary screen, counter-screen for MBD2 inhibitor project, biochemical, TR-FRET, human UHRF1, single concentration. 370,000 compounds, 0.75% hits. UHRF1 binding to methylated oligo. inhibition, % at 4.4 µM. E3 ubiquitin-protein ligase UHRF1 (Homo sapiens), Q96T88. AID 687016, 2013; in the data active = inhibition above about 21%;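 also: UHRF1 SRA domain binding a hemimethylated CpG hairpin DNA probe; 0% = median of test compound wells and 100% = reference inhibitor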
TCR CD3 inh: inhibitors of human TCR-CD3 interaction, primary screen, biochemical, fluorescence, TAMRA-labeled TCR probe. T-cell receptor (TCR). inhibition, % at 9.4 µM. 360,000 compounds, 0.37% hits. AID 651800, 2012; in the data active = inhibition above about 19%;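 also: recombinant mutant TCR 2C K166C tagged with TAMRA read by polarization; 0% = receptor in buffer alone and 100% = receptor with positive control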
LEDGF integ inh: blockers of LEDGF/p75-dependent integrase strand transfer – biochemical, TR-FRET, high throughput, primary screen; TR-FRET IN-LEDGF/p75 DNA integration, Eu/Cy5; inhibition, % at 3.7 µM; AID 743269, 2014; 370,000 compounds, 0.64% hits; HIV-1 integrase (with human LEDGF/p75);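 active = inhibition above the screen-wide mean plus 3 SD, cut at about 13% in these data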;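 also: signal is the Cy5 over europium emission ratio at 671 and 618 nm; 0% = plate median of compound wells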
ARFGAP1 inh: inhibitors of rat ARFGAP1 GAP activity, primary screen, biochemical, fluorescence polarization, GDP tracer; ADP-ribosylation factor GTPase-activating protein 1 (Rattus norvegicus), Q62848; Arfgap1-stimulated ARF1 GTP hydrolysis, GDP FP detection; inhibition, % at 16.5 µM; 360,000 compounds, 0.26% hits;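 active = inhibition above a per-plate limit, mean inhibition of low control wells plus 3 SD, cut at about 25% in these data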;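 also: 0% = DMSO wells with enzyme and 100% = wells lacking Arfgap1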
Target sequence (Q62848 1-136 limits assumed): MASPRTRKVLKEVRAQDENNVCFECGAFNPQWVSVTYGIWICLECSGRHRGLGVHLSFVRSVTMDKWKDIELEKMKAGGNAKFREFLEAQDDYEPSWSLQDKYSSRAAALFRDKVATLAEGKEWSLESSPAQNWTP
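Assay system: Rat Arfgap1 GAP domain (His6, aa 1-136), purified enzyme | Buffer or medium: HEPES 25 mM pH 7.5, NaCl 150 mM, MgCl2, DTT | Schedule: GTP hydrolysis reaction 2 h at 25 °C | Signal: FP of antibody-bound GDP Alexa 633 tracer, ex 620/em 688 nm | Measure: Percent inhibition of Arfgap1-stimulated GTP hydrolysis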
MBD2 inh: inhibitors of MBD2 binding to methylated DNA, primary screen, biochemical, TR-FRET, DNA-binding domain, human. inhibition, % at 4.4 µM. MBD2 binding to methylated oligonucleotide. AID 686964, 2013. Methyl-CpG-binding domain protein 2 (Homo sapiens), Q9UBB5. 370,000 compounds, 0.31% hits; in the data active = inhibition above about 13%
ASAP1 GAP inh: inhibitors of human ASAP1 ArfGAP activity, primary screen, biochemical, fluorescence polarization. ASAP1-stimulated ARF1 GTP hydrolysis, GDP FP detection. 360,000 compounds, 0.19% hits. inhibition, % at 16.5 µM. AID 624377, 2012; in the data active = inhibition above about 25%;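 also: 0% = vehicle with enzyme and substrate and 100% = no enzyme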
Target sequence (Q9ULH1 325-724 limits assumed): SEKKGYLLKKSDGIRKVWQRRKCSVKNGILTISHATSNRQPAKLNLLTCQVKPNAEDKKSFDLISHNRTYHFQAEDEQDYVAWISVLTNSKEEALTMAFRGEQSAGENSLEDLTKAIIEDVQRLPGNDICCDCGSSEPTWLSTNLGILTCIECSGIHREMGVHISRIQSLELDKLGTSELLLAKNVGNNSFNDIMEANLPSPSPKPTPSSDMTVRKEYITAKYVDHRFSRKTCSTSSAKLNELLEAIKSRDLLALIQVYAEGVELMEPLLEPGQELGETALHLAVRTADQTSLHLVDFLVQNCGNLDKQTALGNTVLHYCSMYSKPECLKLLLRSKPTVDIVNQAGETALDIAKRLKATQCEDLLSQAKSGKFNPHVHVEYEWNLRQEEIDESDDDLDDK
ASAP1 GAP conf: ASAP1 GAP activity inhibitors, confirmation, biochemical, fluorescence polarization, human, triplicate | shares compounds with ASAP1 GAP inh | ASAP1-stimulated Arf1 GTPase, GDP fluorescence polarization | inhibition, % at 16.5 µM | 620 compounds, 37% hits;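 active = mean inhibition over triplicates exceeds the hit threshold derived for the earlier primary screening run, cut at about 25% in these data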
ARFGAP1 confirm: ARFGAP1 inhibitor hit confirmation, biochemical, fluorescence polarization, triplicate; shares compounds with ARFGAP1 inh; ARFGAP1-stimulated ARF1 GTP hydrolysis, GDP tracer FP; inhibition, % at 16.5 µM; 890 compounds, 30% hits; AID 651608, 2012;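 active = average inhibition over triplicates above the hit cutoff set in the earlier primary screen, cut at about 25% in these data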;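 also: 0% = Arfgap1 plus ARF1-GTP with DMSO and 100% = wells lacking Arfgap1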
An asterisk follows results filed as active; x = not tested or not shown.

SMILES	UHRF1 binding	TCR CD3 inh	LEDGF integ inh	ARFGAP1 inh	MBD2 inh	ASAP1 GAP inh	others
CN1C(=O)N(C)C(=O)C2(Sc3ccccc3C2=O)C1=O	3	6	29*	-25	5	-14
CCCCn1c(=O)c(C=Nc2ccc(Cl)cc2)c(O)n(Cc2ccco2)c1=O	-1	4	2	-7	-2	5
O=C(C[N+]12CCC(CC1)C(CO)C2)c1ccc([N+](=O)[O-])cc1 (centres undefined)	29*	-5	-1	6	4	-4
CCN(CC)C(=O)c1ccc2c(c1)C1C=CCC1C(C(=O)O)N2 (centres undefined)	20	24*	39*	-3	-2	-5
COc1ccc(Oc2c(C)oc3cc(OC(=O)N(C)C)ccc3c2=O)cc1	7	-4	-5	2	2	0
O=Cc1cn(Cc2ccc(F)cc2)c2ccccc12	19	-9	-1	15	5	25*	ASAP1 GAP conf=2
CCC1(c2ccccc2)C(=O)N(C)C(=O)N(C)C1=O	1	-11	-3	-2	1	-2
O=C1NC(=O)N(Cc2ccco2)C(=O)/C1=C/c1cccn1CCOc1ccccc1Cl	50*	-3	57*	-24	12	-6
CC(C)(C)Cc1nnc(NC(=O)COc2ccc(Cl)cc2Cl)o1	1	x	-2	x	6	x
O=C(CCc1ccccc1)N1Cc2cc(N3CCCCC3)ccc2-n2nncc2C1	-1	-5	2	25*	-4	-10	ARFGAP1 confirm=3
O=C1C=C(N2CC2)c2ccccc2C1=O	6	17	39*	-6	-13	31*	ASAP1 GAP conf=-6
CC1CC(C)CN(C(=O)COC(=O)c2cn(C)c3ccccc23)C1 (centres undefined)	-2	1	3	42*	-7	18	ARFGAP1 confirm=49*
COc1cccc(CN2CCCCC2c2cccnc2)c1 (centres undefined)	5	-1	-1	25*	3	-11	ARFGAP1 confirm=2
COC(=O)C1C(c2ccc(I)cc2)CC2CCC1N2C (centres undefined)	1	-4	1	11	4	26*	ASAP1 GAP conf=5
O=C(COc1ccccc1)c1cn(Cc2ccccc2)c2ccccc12	-1	-2	1	2	4	3
Fc1cccc(-c2ccc3c(c2)CN(C(=S)NCCc2ccccc2)Cc2cnnn2-3)c1	-1	0	-3	6	5	10
CCOP(=O)(OCC)c1cc(C)c(O)c(C(C)(C)C)c1	0	1	-2	-2	2	-3
COc1ccc2c3c([nH]c2c1)C(C)NCC3 (centres undefined)	-1	25*	-5	8	1	-8
COc1ccccc1Oc1c(C)oc2cc(OC(=O)N(C)C)ccc2c1=O	1	-3	-2	27*	0	-11	ARFGAP1 confirm=2
O=C1CC(=O)N(c2cccc(F)c2)C(=O)N1	3	2	4	4	-6	11
CCc1c(C(=O)NN2C(=O)C3C4CCC(O4)C3C2=O)csc1C (centres undefined)	-1	-2	3	-4	2	26*	ASAP1 GAP conf=-1
COc1ccccc1NC(=O)COC(=O)c1cn(C)c2ccccc12	-2	-1	-1	0	2	6
COc1ccc2c(c1)C1(C)CCN(C)CC(C1)C2O (centres undefined)	6	-6	-3	-8	6	-3
Cc1cc2c(C(C)C)c(O)c(O)c(C=O)c2c(O)c1-c1c(C)cc2c(C(C)C)c(O)c(O)c(C=O)c2c1O	-4	5	66*	-15	-7	-9
Cc1ccccc1N1C(=O)NC(=O)/C(=C/c2ccc(N3CCOCC3)o2)C1=O	-23	-3	3	2	-21	1
SMILES	UHRF1 binding	TCR CD3 inh	LEDGF integ inh	ARFGAP1 inh	MBD2 inh	ASAP1 GAP inh	others
CCC(C)C1NC(=O)C(C(C)=O)=C1O (centres undefined)	-4	2	-3	5	4	7
COC1=CC23CCCN2CCc2cc4c(cc2C3C1O)OCO4 (centres undefined)	43*	-1	-3	0	1	6
CCN1C[C@]2(OC(=O)c3ccccc3NC(C)=O)CCC(OC)C34C5C[C@H]6C(OC)[C@]5(O)[C@](O)(C[C@@H]6OC)C(C[C@@H]32)[C@H]14 (some centres undefined)	2	1	-2	0	-1	-3
Clc1ccc(OCC#CCN2CCCC2)cc1	-3	0	4	-1	-1	13
COCCCn1c(N)c(C(=O)Nc2sc3c(c2C(=O)OC)CCCC3)c2nc3ccccc3nc21	4	-7	11	27*	2	29*	ASAP1 GAP conf=-3;ARFGAP1 confirm=2
ClCC(Br)CBr (centres undefined)	-3	7	1	-4	-4	-18
COc1ccc(-c2nc3ccc(Br)cn3c2CC(=O)N2CCCC2)cc1OC	23*	6	0	1	8	-5
NCCc1ccc(O)cc1	3	-7	-3	29*	-1	4	ARFGAP1 confirm=2
CCC(=NCC1CCCO1)c1c(O)n(Cc2ccccc2)c(=O)[nH]c1=O (centres undefined)	8	7	5	2	3	0
O=C(O)c1cc(S(=O)(=O)N2CC3CC(C2)c2cccc(=O)n2C3)ccc1F (centres undefined)	5	3	1	-1	-1	1
C[C@]12CCC3C(CC[C@H]4C[C@H](O)CC[C@]34C)C1[C@@H](O)C[C@@H]2O (some centres undefined)	2	2	2	-14	1	-9

Compound activity deposited in PubChem BioAssay by The Scripps Research Institute Molecular Screening Center.
